# Source: ChEMBL document CHEMBL2424551, “Synthesis, in vitro evaluation and molecular modelling of naphthalimide analogue as anticancer agents” (2013)
# The source made the active and inactive calls. No cut-off for these calls is given here.
# Experiments:
# Type in all cases: functional
# HCT-15 = experiment: Growth inhibition of human HCT15 cells at 10 uM after 48 hrs by SRB assay; details: HCT-15, 48 h, read-out: GI
# Summary of the method: (§1)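 Cells grown in RPMI 1640 with 5% FBS and 2 mM L-glutamine, plated at 5000–40,000 cells/well by doubling time and preincubated 24 h (37 °C, 5% CO2); a time-zero plate is TCA-fixed. Single dose added, then 48 h incubation. Fixed with cold TCA, stained with 0.4% SRB, dye solubilized in 10 mM Tris base, absorbance at 515 nm; percent growth vs time-zero and untreated control.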
# [1] = Growth inhibition of human HCC2998 cells at 10 uM after 48 hrs by SRB assay; details: HCC 2998, 48 h, read-out: GI; summary of the method: as §1
# NCI-H522 = experiment: Growth inhibition of human NCI-H522 cells at 10 uM after 48 hrs by SRB assay; details: NCI-H522, 48 h, read-out: GI; summary of the method: as §1
# NCI-H322M = experiment: Growth inhibition of human NCI-H322M cells at 10 uM after 48 hrs by SRB assay; details: read-out: GI; summary of the method: as §1
# NCI-H460 = experiment: Growth inhibition of human NCI-H460 cells at 10 uM after 48 hrs by SRB assay; details: NCI-H460, 48 h, read-out: GI; summary of the method: as §1
# NCI-H226 = experiment: Growth inhibition of human NCI-H226 cells at 10 uM after 48 hrs by SRB assay; details: NCI-H226, 48 h, read-out: GI; summary of the method: as §1
# NCI-H23 = experiment: Growth inhibition of human NCI-H23 cells at 10 uM after 48 hrs by SRB assay; details: NCI-H23, 48 h, read-out: GI; summary of the method: as §1
# HOP-62 = experiment: Growth inhibition of human HOP62 cells at 10 uM after 48 hrs by SRB assay; details: HOP-62, 48 h, read-out: GI; summary of the method: as §1
# CCRF-CEM = experiment: Growth inhibition of human CCRF-CEM cells at 10 uM after 48 hrs by SRB assay; details: read-out: GI; summary of the method: as §1
# K562 = experiment: Growth inhibition of human K562 cells at 10 uM after 48 hrs by SRB assay; details: K562, 48 h, read-out: GI; summary of the method: as §1
# A549 = experiment: Growth inhibition of human A549 cells at 10 uM after 48 hrs by SRB assay; details: A549, 48 h, read-out: GI; summary of the method: as §1
# RPMI-8226 = experiment: Growth inhibition of human RPMI8226 cells at 10 uM after 48 hrs by SRB assay; details: RPMI-8226, 48 h, read-out: GI; summary of the method: as §1
# MDA-MB-468 = experiment: Growth inhibition of human MDA-MB-468 cells at 10 uM after 48 hrs by SRB assay; details: for inhibition of growth at 10 µM: MDA-MB-468, 48 h, read-out: GI; summary of the method: as §1
# BT-549 = experiment: Growth inhibition of human BT549 cells at 10 uM after 48 hrs by SRB assay; details: BT-549, 48 h, read-out: GI; summary of the method: as §1
# T47D = experiment: Growth inhibition of human T47D cells at 10 uM after 48 hrs by SRB assay; details: read-out: GI
# Summary of the method: (§2)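 NCI 60-cell-line screen with a single 10 µM dose. Cells are grown in RPMI 1640 with 5% FBS and 2 mM L-glutamine, plated at 5000–40,000 cells/well according to doubling time, and preincubated 24 h at 37 °C, 5% CO2; time-zero plates are TCA-fixed at that point. Drug exposure is 48 h. Adherent cells are fixed with cold TCA, stained with 0.4% SRB in 1% acetic acid and read at 515 nm. Percent growth is calculated relative to time-zero and untreated controls and reported as GI%.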
# Hs-578T = experiment: Growth inhibition of human Hs578T cells at 10 uM after 48 hrs by SRB assay; details: for inhibition of growth at 10 µM: read-out: GI; summary of the method: as §1
# MCF7 = experiment: Growth inhibition of human MCF7 cells at 10 uM after 48 hrs by SRB assay; details: MCF7, 48 h, read-out: GI; summary of the method: as §1
# PC-3 = experiment: Growth inhibition of human PC3 cells at 10 uM after 48 hrs by SRB assay; details: PC-3, 48 h, read-out: GI; summary of the method: as §1
# TK-10 = experiment: Growth inhibition of human TK10 cells at 10 uM after 48 hrs by SRB assay; details: TK-10, 48 h, read-out: GI; summary of the method: as §2
# RXF 393 = experiment: Growth inhibition of human RXF393 cells at 10 uM after 48 hrs by SRB assay; details: RXF 393, 48 h, read-out: GI; summary of the method: as §1
# SN12C = experiment: Growth inhibition of human SN12C cells at 10 uM after 48 hrs by SRB assay; details: read-out: GI; summary of the method: as §2
# A498 = experiment: Growth inhibition of human A498 cells at 10 uM after 48 hrs by SRB assay; details: for inhibition of growth at 10 µM: A498, 48 h, read-out: GI; summary of the method: as §1
# SK-OV-3 = experiment: Growth inhibition of human SKOV3 cells at 10 uM after 48 hrs by SRB assay; details: SK-OV-3, 48 h, read-out: GI; summary of the method: as §2
# OVCAR-5 = experiment: Growth inhibition of human OVCAR5 cells at 10 uM after 48 hrs by SRB assay; details: OVCAR-5, 48 h, read-out: GI; summary of the method: as §1
# OVCAR-4 = experiment: Growth inhibition of human OVCAR4 cells at 10 uM after 48 hrs by SRB assay; details: OVCAR-4, 48 h, read-out: GI; summary of the method: as §1
# OVCAR-3 = experiment: Growth inhibition of human OVCAR3 cells at 10 uM after 48 hrs by SRB assay; details: OVCAR-3, 48 h, read-out: GI; summary of the method: as §1
# UACC-62 = experiment: Growth inhibition of human UACC62 cells at 10 uM after 48 hrs by SRB assay; details: UACC-62, 48 h, read-out: GI; summary of the method: as §2
# SK-MEL-5 = experiment: Growth inhibition of human SK-MEL-5 cells at 10 uM after 48 hrs by SRB assay; details: SK-MEL-5, 48 h, read-out: GI; summary of the method: as §1
# Malme-3M = experiment: Growth inhibition of human MALME-3M cells at 10 uM after 48 hrs by SRB assay; details: read-out: GI; summary of the method: as §1
# U-251 = experiment: Growth inhibition of human U251 cells at 10 uM after 48 hrs by SRB assay; details: U-251, 48 h, read-out: GI; summary of the method: as §2
# SNB-19 = experiment: Growth inhibition of human SNB19 cells at 10 uM after 48 hrs by SRB assay; details: SNB-19, 48 h, read-out: GI; summary of the method: as §2
# SNB-75 = experiment: Growth inhibition of human SNB75 cells at 10 uM after 48 hrs by SRB assay; details: SNB-75, 48 h, read-out: GI; summary of the method: as §2
# SW-620 = experiment: Growth inhibition of human SW620 cells at 10 uM after 48 hrs by SRB assay; details: SW-620, 48 h, read-out: GI; summary of the method: as §2
# KM12 = experiment: Growth inhibition of human KM12 cells at 10 uM after 48 hrs by SRB assay; details: KM12, 48 h, read-out: GI; summary of the method: as §1
# HCT-116 = experiment: Growth inhibition of human HCT116 cells at 10 uM after 48 hrs by SRB assay; details: HCT-116, 48 h, read-out: GI; summary of the method: as §1
# SR = experiment: Growth inhibition of human SR cells at 10 uM after 48 hrs by SRB assay; details: read-out: GI; summary of the method: as §2
Compound,inhibition of growth at 10 µM (HCT-15) [%],inhibition of growth at 10 µM (NCI-H522) [%],inhibition of growth at 10 µM (NCI-H322M) [%],inhibition of growth at 10 µM (NCI-H460) [%],inhibition of growth at 10 µM (NCI-H226) [%],inhibition of growth at 10 µM (NCI-H23) [%],inhibition of growth at 10 µM (HOP-62) [%],inhibition of growth at 10 µM (CCRF-CEM) [%],inhibition of growth at 10 µM (K562) [%],inhibition of growth at 10 µM (A549) [%],inhibition of growth at 10 µM (RPMI-8226) [%],inhibition of growth at 10 µM (BT-549) [%],inhibition of growth at 10 µM (T47D) [%],inhibition of growth at 10 µM (MCF7) [%],inhibition of growth at 10 µM (PC-3) [%],inhibition of growth at 10 µM (TK-10) [%],inhibition of growth at 10 µM (RXF 393) [%],inhibition of growth at 10 µM (SN12C) [%],inhibition of growth at 10 µM (SK-OV-3) [%],inhibition of growth at 10 µM (OVCAR-5) [%],other results
O=c1c2cccc3c(Nc4ccc(F)cc4)ccc(c32)c2nc3ccccc3n12,28.9,< 20,32.2,22.1,< 20,< 20,< 20,< 20,< 20,< 20,42.6,< 20,76.6,89.9,22.8,24.7,< 20,< 20,< 20,< 20,inhibition of growth at 10 µM [1]: 23.9%; growth inhibition (GI) (MDA-MB-468): Active; inhibition of growth at 10 µM (Hs-578T): 26.4%; inhibition of growth at 10 µM (A498): 33.8%; inhibition of growth at 10 µM (OVCAR-4): 24%; inhibition of growth at 10 µM (OVCAR-3): < 20%; inhibition of growth at 10 µM (UACC-62): 32.2%; inhibition of growth at 10 µM (SK-MEL-5): 29.6%; inhibition of growth at 10 µM (Malme-3M): < 20%; inhibition of growth at 10 µM (U-251): < 20%; inhibition of growth at 10 µM (SNB-19): 22.4%; inhibition of growth at 10 µM (SNB-75): 29.2%; inhibition of growth at 10 µM (SW-620): < 20%; inhibition of growth at 10 µM (KM12): 25.6%; inhibition of growth at 10 µM (HCT-116): < 20%
Nc1ccc(Sc2ccc3c4c2cccc4c(=O)n2c4ccccc4nc32)cc1,59.5,40,38.2,90.5,59.4,62.5,48.8,55.1,39.7,79.4,50,40.9,60.4,76.4,49.6,21.4,27.4,80.8,46.1,< 20,inhibition of growth at 10 µM [1]: < 20%; inhibition of growth at 10 µM (SR): 83.9%; inhibition of growth at 10 µM (MDA-MB-468): 56.5%; inhibition of growth at 10 µM (Hs-578T): 40.4%; inhibition of growth at 10 µM (A498): 41.2%; inhibition of growth at 10 µM (OVCAR-4): 26%; inhibition of growth at 10 µM (OVCAR-3): 22.2%; inhibition of growth at 10 µM (UACC-62): 68.1%; inhibition of growth at 10 µM (SK-MEL-5): 60.6%; inhibition of growth at 10 µM (Malme-3M): 66%; inhibition of growth at 10 µM (U-251): 60.1%; inhibition of growth at 10 µM (SNB-19): 53.7%; inhibition of growth at 10 µM (SNB-75): 56.3%; inhibition of growth at 10 µM (SW-620): 53.8%; inhibition of growth at 10 µM (KM12): 26.4%; inhibition of growth at 10 µM (HCT-116): 53.2%
O=c1[nH]cc(F)c(=O)[nH]1 [FLUOROURACIL],26.5,58,59.5,13,69.5,39,47.8,57.1,42.3,34.2,41.4,37.8,56.7,11.5,58.2,66.9,34.3,54,77.5,44.3,inhibition of growth at 10 µM (SR): 24.8%; growth inhibition (GI) (Hs-578T): Active; growth inhibition (GI) (A498): Active; inhibition of growth at 10 µM (OVCAR-4): 59.4%; inhibition of growth at 10 µM (OVCAR-3): 47.4%; inhibition of growth at 10 µM (UACC-62): 39.7%; inhibition of growth at 10 µM (SK-MEL-5): 33.7%; inhibition of growth at 10 µM (Malme-3M): 58.2%; inhibition of growth at 10 µM (U-251): 50.3%; inhibition of growth at 10 µM (SNB-19): 65.9%; inhibition of growth at 10 µM (SNB-75): 65.9%; inhibition of growth at 10 µM (SW-620): 50.1%; inhibition of growth at 10 µM (KM12): 40.7%; inhibition of growth at 10 µM (HCT-116): 17.8%
O=c1c2cccc3c(NCCO)ccc(c32)c2nc3ccccc3n12,< 20,< 20,< 20,42.8,< 20,22.2,< 20,< 20,< 20,< 20,28.6,< 20,31.7,57.5,< 20,< 20,< 20,< 20,< 20,< 20,inhibition of growth at 10 µM [1]: < 20%; inhibition of growth at 10 µM (MDA-MB-468): 81.1%; inhibition of growth at 10 µM (Hs-578T): < 20%; inhibition of growth at 10 µM (A498): 32.9%; inhibition of growth at 10 µM (OVCAR-4): < 20%; inhibition of growth at 10 µM (OVCAR-3): < 20%; inhibition of growth at 10 µM (UACC-62): 23.6%; inhibition of growth at 10 µM (SK-MEL-5): 20.2%; inhibition of growth at 10 µM (Malme-3M): < 20%; inhibition of growth at 10 µM (U-251): < 20%; inhibition of growth at 10 µM (SNB-19): < 20%; inhibition of growth at 10 µM (SNB-75): < 20%; inhibition of growth at 10 µM (SW-620): < 20%; inhibition of growth at 10 µM (KM12): < 20%; inhibition of growth at 10 µM (HCT-116): < 20%
